# Screens deposited in PubChem BioAssay by several laboratories.
# The list is not random: actives were taken first. Their share in the collection is about 3.6%.
# EBNA-1 inh – EBNA-1 DNA-binding inhibitors, primary screen, biochemical, fluorescence polarization. inhibition, % at 14.8 µM. 300,000 tested, 0.34% active; in the data active = inhibition above about 28%
# ZTA counter – ZTA (EBV) inhibition in EBNA-1 counter-screen. inhibition, % at 11 µM. P03206. 320,000 tested, 0.15% active. AID 2234. ZTA-DNA binding, fluorescence polarization; in the data active = inhibition above about 33%
# Target sequence (P03206 whole entry, looked up): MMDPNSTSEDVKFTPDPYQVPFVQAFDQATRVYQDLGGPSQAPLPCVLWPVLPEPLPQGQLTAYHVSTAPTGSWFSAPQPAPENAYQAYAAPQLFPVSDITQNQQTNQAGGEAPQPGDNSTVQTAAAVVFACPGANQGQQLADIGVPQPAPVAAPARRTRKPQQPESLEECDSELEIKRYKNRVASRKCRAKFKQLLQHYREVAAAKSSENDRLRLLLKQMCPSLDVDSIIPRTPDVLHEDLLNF
# NR3A LBD binder – binders of NR3A ligand-binding domain, primary screen, biophysical, differential scanning fluorimetry, uHTS; 340,000 tested, 2.5% active; NR3A LBD differential scanning fluorimetry, Tm shift; 0% = protein alone, 100% = glycine-bound protein; Glutamate receptor ionotropic, NMDA 3A (GRIN3A) ligand-binding domain; Tm shift relative to glycine control, % at 25 µM; AID 1259313, 2017;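 active = melting temperature shift of at least 10% of the positive control shift, at one fixed dose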
# FGF22 binding – binders of human FGF22 protein, primary screen, FGF22 synaptogenesis inhibitor project, biophysical, thermal shift, single point. Fibroblast growth factor 22 (Homo sapiens), Q9HCT0. recombinant FGF22 thermal shift, SYPRO orange fluorescence; percent of sucrose octasulfate shift, DMSO zero. activity (Tm shift, normalised), % at 9.99 µM. 340,000 tested, 1.5% active. AID 651658, 2012;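 active = mean Tm shift, scaled 0 neutral to 100 positive control, at about 1.3% or above, every replicate too, limit read from the data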
# Target sequence (Q9HCT0 whole entry, looked up): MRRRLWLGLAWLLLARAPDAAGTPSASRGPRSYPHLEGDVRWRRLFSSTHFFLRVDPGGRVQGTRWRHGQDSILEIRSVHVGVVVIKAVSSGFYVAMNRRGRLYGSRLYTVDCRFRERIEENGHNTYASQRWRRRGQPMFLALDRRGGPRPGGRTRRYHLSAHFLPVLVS
# NS3 helicase inh – inhibitors of HCV NS3 helicase, primary screen, biochemical, Cy5 molecular beacon fluorescence; NS3 helicase DNA unwinding; 290,000 tested, 0.56% active; Hepatitis C virus NS3 helicase; AID 1800, 2009; inhibition, % at 10.9 µM;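 active = inhibition above the mean of all tested compounds plus 3 SD, set per campaign, cut at about 35% in these data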;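 note: 0% = DMSO wells and 100% = thioflavine S control wells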
#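 Material: hepatitis C virus NS3 helicase domain fragment enzyme; measured by: Cy5 fluorescence, 0 and 60 min reads; control set: DMSO and thioflavine S; incubation: 60 min unwinding reaction at 25 °C after ATP addition; read-out basis: % inhibition from 60/0 min fluorescence ratio, DMSO 0%, thioflavine S 100%; repeats: singlicate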
# DNA FID counter – compounds displacing fluorescent DNA intercalator, primary screen, artefact control for HCV NS3 helicase inhibitor project, biochemical, FID fluorescence | DNA fluorescent intercalator displacement | inhibition, % at 7.9 µM | 290,000 tested, 0.17% active; in the data active = inhibition above about 37%;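 note: 0% = vehicle and 100% = reference compound; higher means more ethidium bromide displaced from hairpin DNA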
# EBNA-1 confirm – EBNA-1 DNA-binding inhibitors, retest, confirmation, biochemical, fluorescence polarization, triplicate; shares compounds with EBNA-1 inh; AID 2292, 2010; 830 tested, 35% active; Recombinant EBNA-1 DBD, Cy5-DNA fluorescence polarization; inhibition, % at 14.8 µM;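 active = mean inhibition across replicates above a set limit taken from the earlier primary screen, cut at about 28% in these data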;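 note: plate controls were EBNA-1 protein with DMSO for no effect and wells lacking EBNA-1 for full effect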
# ZTA counter trip – EBV Zta DNA binding inhibitors, counter-screen for EBNA-1 inhibitor project, biochemical, fluorescence polarization, triplicate | shares compounds with EBNA-1 inh | inhibition, % at 11.1 µM | Zta-ZRE DNA binding, Cy5 fluorescence polarization | AID 2328, 2010 | 830 tested, under 10 active;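 active = mean inhibition over triplicates above a set limit taken from the primary EBNA-1 screen, cut at about 37% in these data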;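 note: purified full length Zta protein with Cy5 labeled ZRE DNA probe; 0% = Zta with DMSO and 100% = wells lacking Zta protein; inhibitors lower polarization by freeing the labeled DNA probe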
# * marks the source's active call; other numbers are inactive results; . = not tested or not shown.
SMILES,EBNA-1 inh,ZTA counter,NR3A LBD binder,FGF22 binding,NS3 helicase inh,DNA FID counter,EBNA-1 confirm,ZTA counter trip
CCN(/N=C/c1ccc(Cl)cc1)c1cc(=O)n(C)c(=O)[nH]1,37*,-7,1,0,1,-20,-8,-8
Cc1ccccc1-c1cnc2c(c1)C(=O)N([C@H](C)CO)C[C@H](C)[C@@H](CN(C)Cc1cncnc1)O2,.,.,.,0,.,.,.,.
CCCNC(=O)N(C)C[C@@H]1Oc2cc(-c3ccccc3F)ccc2S(=O)(=O)N([C@H](C)CO)C[C@@H]1C,.,.,.,0,.,.,.,.
COc1cccc(CNC(=O)c2cc3oc4ccccc4c3n2C)c1OC,32*,1,4,.,-11,-16,24,-11
C[C@@H]1CN([C@H](C)CO)C(=O)c2cc(NS(C)(=O)=O)ccc2O[C@@H](C)CCCCO[C@H]1CN(C)Cc1ccc(C(=O)O)cc1,.,.,.,0,.,.,.,.
COCCOC(=O)/C(=C/c1ccc(OC(=O)c2ccccc2)cc1)C(C)=O,5,14,1,.,0,-4,.,.
COc1cccc(C2C(C(=O)OC(C)C)=C(C)N=c3s/c(=C\c4ccc(C(=O)O)cc4)c(=O)n32)c1 (configuration not stated),-15,9,-2,0,7,11,.,.
CCCc1cc2c(cc1NC(=O)c1ccc(Br)cc1)OCO2,33*,-3,0,.,-7,-7,0,-8
CCc1ccc(NC(=O)CCC(=O)Nc2nnc(C(C)C)s2)cc1,40*,-2,0,0,11,-18,10,-3
CSc1nc2ccc(NC(=O)c3ccc(Cl)s3)cc2s1,38*,-6,-1,0,11,0,34*,3
O=C(Nc1ccc2oc(-c3ccccc3)nc2c1)c1ccccc1F,35*,12,-14,.,-5,-10,-3,-2
Cc1nc(-c2ccccc2)nc2[nH]c(-c3ccccc3)cc(=O)c12,28*,-5,-5,.,-9,-3,18,-3
CCCCn1c(CN2C(=O)c3ccccc3C2=O)nc2ccccc2c1=O,32*,25,-2,.,4,-4,31*,13
Cc1sc2ccccc2c1CNC[C@H]1O[C@@H](n2ccc(N)nc2=O)[C@H](O)[C@@H]1O,.,.,.,0,.,.,.,.
CCc1nn(-c2ccccc2)c(=S)c2ccccc12,35*,-4,7,.,6,0,-2,9
CCOC(=O)Nc1cccnc1Sc1ccc(Cl)cc1,-12,0,0,0,.,.,.,.
Cn1c(=Nc2ccc(N3CCOCC3)cc2)ccc2ccccc21,-3,-7,-2,.,0,2,.,.
COc1ccc(-c2csc(N3C(=N)SCC3=O)n2)cc1,44*,3,2,.,-1,-3,16,-1
Cc1cccc(C(=O)N/N=C/c2ccc(OC3CSC3)cc2)c1,35*,4,-18,0,3,-6,4,-4
COc1ccc2cc(/C=N/NC(=O)CN(c3ccccc3)S(=O)(=O)c3ccccc3)c(Cl)nc2c1,35*,-4,.,.,3,-11,7,-10
O=C(Nc1ccc2c(c1)OCO2)C1CCN(c2ccc(S(=O)(=O)N3CCOCC3)cc2)CC1,29*,3,-2,.,0,0,11,8
O=C(NCC1CCCCC1)c1cc([N+](=O)[O-])ccc1N1CCOCC1,-10,3,-2,1,1,-10,.,.
Cc1ccc(C2CC(c3cccs3)=NN2C(=O)CSc2nc(=O)n3cc(C)ccc3n2)cc1 (configuration not stated),42*,-4,-2,0,.,.,2,7
Cc1ccc(C)c(NC(=O)C(Sc2nc3ccccc3c(=O)n2CC(C)C)c2ccccc2)c1 (configuration not stated),32*,-7,-18,.,-5,-1,-1,2
CC(C)N1CCC(N2CCN(Cc3ccc(-c4ccc(Cl)cc4)o3)CC2CCO)CC1 (configuration not stated),0,2,-2,0,12,13,.,.
SMILES,EBNA-1 inh,ZTA counter,NR3A LBD binder,FGF22 binding,NS3 helicase inh,DNA FID counter,EBNA-1 confirm,ZTA counter trip
O=C(Nc1cc(F)cc(F)c1)c1ccc(NCCc2ccccc2)c([N+](=O)[O-])c1,74*,11,-12,.,-3,1,5,7
O=C(Nc1ccc(F)cc1)c1ccc(S(=O)(=O)N2CCCC2)cc1,-12,-7,-1,0,2,-12,.,.
CCOc1ccc(C(=O)NC(=S)Nc2ccc(NC(=O)CC)cc2)cc1[N+](=O)[O-],4,8,8,.,-6,0,.,.
COc1ccc(CNc2nc(NCc3ccc(OC)cc3)c3[nH]cnc3n2)cc1,39*,-7,-9,0,.,.,7,11
C[C@H](CO)N1C[C@H](C)[C@H](CN(C)C(=O)Cc2cccnc2)Oc2ncc(-c3cncnc3)cc2C1=O,.,.,.,0,.,.,.,.
C[C@H]1CN([C@@H](C)CO)C(=O)c2cc(NC(=O)Nc3ccc4c(c3)OCO4)ccc2O[C@H]1CN(C)C(=O)NC1CCCCC1,.,.,.,0,.,.,.,.
CN(CC1CCOCC1)C(=O)c1ccc2nc(Cc3cccc(Cl)c3)oc2c1,6,5,0,0,-3,-47,.,.
O=c1oc2c(O)c(O)cc3c(=O)oc4c(O)c(O)cc1c4c23,39*,26,-18,.,31,5,47*,37*
COc1ccc(CC2(CO)CCN(Cc3ccc(NC(C)=O)cc3)CC2)cc1,46*,4,-1,0,-7,6,0,5
O=C(C[C@H]1CC[C@@H](NS(=O)(=O)c2ccc(F)cc2)[C@@H](CO)O1)NC1CCCCC1,.,.,.,0,.,.,.,.
CO[C@H]1CN(C)C(=O)c2ccc(NC(=O)C3CC3)cc2OC[C@@H](C)N(CC2CCCC2)C[C@@H]1C,.,.,.,-1,.,.,.,.
C[C@@H]1CCCCO[C@@H](CN(C)S(=O)(=O)c2ccc(F)cc2)[C@H](C)CN([C@@H](C)CO)C(=O)c2cc(NC(=O)c3ccccc3)ccc2O1,.,.,.,0,.,.,.,.
